Where a SMILES comes first, the peptide text is derived from it. Bridges are numbered along the chain shown (N, C = ends).
How the values were obtained:
[1] = species on record: Homo sapiens; assay: Concentration required to inhibit the rate of platelet aggregation by 50% was determined with human gel filtered platelets (GFP); type: functional
Outline: (§1)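 Light-transmittance aggregometry at 37 °C on human gel-filtered platelets (2 × 10^8 platelets/mL) with 0.1 mg/mL human fibrinogen and 1 mM CaCl2; 10 μM ADP added last to start aggregation.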

[2] = species on record: Homo sapiens; assay: In vitro concentration required to inhibit the rate of human platelet aggregation (in platelet rich plasma) by 50% was determined in presence of 0.5 U/mL of thrombin and 1 mM GPRP; type: functional
Outline: (§2)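 PRP from blood spun at 150g for 5 min, count set to 200 000 cells/mm3 with PPP; 300 μL held 3 min at 37 °C before agonist. Aggregation read as % change in light transmission, PPP = 100%; inhibition relative to baseline response. Mean ± SE, n = 3–7.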

[3] = system: Canis familiaris; assay: Ex vivo antiplatelet activity was assessed following oral administration at a dose of 1 mg/kg to dogs in the presence of 10 uM of ADP and 1 uM of epinephrine at 0 min; type: functional; conditions: Canis lupus familiaris, 0 h
Outline: (§3)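 Four conscious mongrel dogs in slings, single oral 1.0 mg/kg crystalline solid in gelatin capsules; citrated venous blood (3.8% citrate) taken at baseline and 20–1440 min. PRP aggregation to ADP or collagen, each with 1 μM epinephrine, as % inhibition vs baseline. Mean ± SEM, n = 4.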

[4] = system: Canis familiaris; assay: Ex vivo antiplatelet activity was assessed following oral administration at a dose of 1 mg/kg to dogs in the presence of […] and 1 uM of epinephrine at 150 min; type: functional; conditions: Canis lupus familiaris, 2.5 h; outline: as §3
[5] = system: Canis familiaris; assay: Ex vivo antiplatelet activity was assessed following oral administration at a dose of 1 mg/kg to dogs in the presence of 10 uM of ADP and 1 uM of epinephrine at 90 min; type: functional; conditions: Canis lupus familiaris, 1.5 h; outline: as §3
[6] = In vitro concentration required to inhibit the rate of chimp platelet aggregation (in platelet rich plasma) by 50% was determined in presence of 20 uM of ADP; type: functional; conditions: Pan troglodytes; outline: as §2
[7] = species on record: Canis familiaris; assay: In vitro concentration required to inhibit the rate of dog platelet aggregation (in platelet rich plasma) by 50% was determined in presence of 10 uM of ADP and 1 uM of epinephrine; type: functional; conditions: Canis lupus familiaris; outline: as §2
[8] = system: Canis familiaris; assay: Ex vivo antiplatelet activity was assessed following oral administration at a dose of 1 mg/kg to dogs in the presence of […] and 1 uM of epinephrine at 300 min; type: functional; conditions: Canis lupus familiaris, 5 h; outline: as §3
[9] = system: Canis familiaris; assay: Ex vivo antiplatelet activity was assessed following oral administration at a dose of 1 mg/kg to dogs in the presence of 10 uM of collagen and 1 uM of epinephrine at 90 min; type: functional; conditions: Canis lupus familiaris, 1.5 h; outline: as §3
[10] = system: Canis familiaris; assay: Ex vivo antiplatelet activity was assessed following oral administration at a dose of 1 mg/kg to dogs in the presence of 10 uM of ADP and 1 uM of epinephrine at 40 min; type: functional; conditions: Canis lupus familiaris; outline: as §3
[11] = system: Canis familiaris; assay: Ex vivo antiplatelet activity was assessed following oral administration at a dose of 1 mg/kg to dogs in the presence of […] and 1 uM of epinephrine at 70 min; type: functional; conditions: Canis lupus familiaris; outline: as §3
[12] = system: Canis familiaris; assay: Ex vivo antiplatelet activity was assessed following oral administration at a dose of 1 mg/kg to dogs in the presence of 10 uM of ADP and 1 uM of epinephrine at 300 min; type: functional; conditions: Canis lupus familiaris, 5 h; outline: as §3
[13] = system: Canis familiaris; assay: Ex vivo antiplatelet activity was assessed following oral administration at a dose of 1 mg/kg to dogs in the presence of 10 uM of ADP and 1 uM of epinephrine at 250 min; type: functional; conditions: Canis lupus familiaris; outline: as §3
[14] = species on record: Homo sapiens; assay: In vitro concentration required to inhibit the rate of human platelet aggregation (in platelet rich plasma) by 50% was determined in presence of 10 ug/mL of collagen; type: functional; outline: as §2
[15] = species on record: Canis familiaris; assay: Whole blood platelet count was determined as delta% from baseline; type: functional, Canis lupus familiaris
Outline: (§4)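 Dogs given 1.0 mg/kg orally by capsule (n = 4); 1 mL citrated venous blood per time point (baseline to 1440 min) counted on an automated hematology analyzer; reported as 10^3/μL and Δ% from baseline, mean ± SEM.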

[16] = system: Canis familiaris; assay: Ex vivo antiplatelet activity was assessed following oral administration at a dose of 1 mg/kg to dogs in the presence of […] and 1 uM of epinephrine at 1440 min; type: functional; conditions: Canis lupus familiaris, 24 h; outline: as §3
[17] = system: Canis familiaris; assay: Ex vivo antiplatelet activity was assessed following oral administration at a dose of 1 mg/kg to dogs in the presence of 10 uM of ADP and 1 uM of epinephrine at 1440 min; type: functional; conditions: Canis lupus familiaris, 24 h; outline: as §3
[18] = species on record: Homo sapiens; assay: Concentration required to inhibit platelet aggregation by 50%; type: functional; outline: as §1
[19] = system: Canis familiaris; assay: Ex vivo antiplatelet activity was assessed following oral administration at a dose of 1 mg/kg to dogs in the presence of 10 uM of collagen and 1 uM of epinephrine at 40 min; type: functional; conditions: Canis lupus familiaris; outline: as §3
[20] = system: Canis familiaris; assay: Ex vivo antiplatelet activity was assessed following oral administration at a dose of 1 mg/kg to dogs in the presence of […] and 1 uM of epinephrine at 200 min; type: functional; conditions: Canis lupus familiaris; outline: as §3
[21] = system: Canis familiaris; assay: Ex vivo antiplatelet activity was assessed following oral administration at a dose of 1 mg/kg to dogs in the presence of […] and 1 uM of epinephrine at 0 min; type: functional; conditions: Canis lupus familiaris, 0 h; outline: as §3
[22] = In vitro concentration required to inhibit the rate of chimp platelet aggregation (in platelet rich plasma) by 50% was determined in presence of 10 ug/mL of collagen; type: functional; conditions: Pan troglodytes; outline: as §2
[23] = system: Canis familiaris; assay: Ex vivo antiplatelet activity was assessed following oral administration at a dose of 1 mg/kg to dogs in the presence of 10 uM of ADP and 1 uM of epinephrine at 150 min; type: functional; conditions: Canis lupus familiaris, 2.5 h; outline: as §3
[24] = system: Canis familiaris; assay: Ex vivo antiplatelet activity was assessed following oral administration at a dose of 1 mg/kg to dogs in the presence of 10 uM of ADP and 1 uM of epinephrine at 200 min; type: functional; conditions: Canis lupus familiaris; outline: as §3
[25] = species on record: Homo sapiens; assay: In vitro concentration required to inhibit the rate of human platelet aggregation (in platelet rich plasma) by 50% was determined in presence of 10 uM of epinephrine; type: functional; outline: as §2
[26] = species on record: Canis familiaris; assay: Whole blood platelet count was determined in 10e3/uL; type: functional, Canis lupus familiaris; outline: as §4
[27] = system: Canis familiaris; assay: Ex vivo antiplatelet activity was assessed following oral administration at a dose of 1 mg/kg to dogs in the presence of 10 uM of collagen and 1 uM of epinephrine at 480 min; type: functional; conditions: Canis lupus familiaris, 8 h; outline: as §3
[28] = species on record: Canis familiaris; assay: In vitro concentration required to inhibit the rate of dog platelet aggregation (in platelet rich plasma) by 50% was determined in presence of 10 ug/mL of collagen and 1 uM of epinephrine; type: functional; conditions: Canis lupus familiaris; outline: as §2
[29] = system: Canis familiaris; assay: Ex vivo antiplatelet activity was assessed following oral administration at a dose of 1 mg/kg to dogs in the presence of […] and 1 uM of epinephrine at 20 min; type: functional; conditions: Canis lupus familiaris; outline: as §3
[30] = system: Canis familiaris; assay: Ex vivo antiplatelet activity was assessed following oral administration at a dose of 1 mg/kg to dogs in the presence of 10 uM of ADP and 1 uM of epinephrine at 70 min; type: functional; conditions: Canis lupus familiaris; outline: as §3
[31] = system: Canis familiaris; assay: Ex vivo antiplatelet activity was assessed following oral administration at a dose of 1 mg/kg to dogs in the presence of 10 uM of ADP and 1 uM of epinephrine at 350 min; type: functional; conditions: Canis lupus familiaris; outline: as §3
[32] = species on record: Homo sapiens; assay: In vitro concentration required to inhibit the rate of human platelet aggregation (in platelet rich plasma) by 50% was determined in presence of 10 uM of ADP; type: functional; outline: as §2
[33] = system: Canis familiaris; assay: Ex vivo antiplatelet activity was assessed following oral administration at a dose of 1 mg/kg to dogs in the presence of […] and 1 uM of epinephrine at 250 min; type: functional; conditions: Canis lupus familiaris; outline: as §3
[34] = system: Canis familiaris; assay: Ex vivo antiplatelet activity was assessed following oral administration at a dose of 1 mg/kg to dogs in the presence of 10 uM of ADP and 1 uM of epinephrine at 20 min; type: functional; conditions: Canis lupus familiaris; outline: as §3
[35] = system: Canis familiaris; assay: Ex vivo antiplatelet activity was assessed following oral administration at a dose of 1 mg/kg to dogs in the presence of 10 uM of ADP and 1 uM of epinephrine at 480 min; type: functional; conditions: Canis lupus familiaris, 8 h; outline: as §3
[36] = system: Canis familiaris; assay: Ex vivo antiplatelet activity was assessed following oral administration at a dose of 1 mg/kg to dogs in the presence of 10 uM of collagen and 1 uM of epinephrine at 350 min; type: functional; conditions: Canis lupus familiaris; outline: as §3

C[C@@H](CC(=O)O)NC(=O)CN1CCC[C@@H](CCC2CCNCC2)C1=O
IC50 [1]: 7800 nM

C[C@H](CC(=O)O)NC(=O)CN1CCC[C@@H](CCC2CCNCC2)C1=O
IC50 [2]: 27 nM | inhibition in vivo at 1 mg/kg [3]: 0% | inhibition in vivo at 1 mg/kg [4]: 94% | inhibition in vivo at 1 mg/kg [5]: 96% | IC50 [6]: 42 nM | IC50 [7]: 41 nM | inhibition in vivo at 1 mg/kg [8]: 67% | inhibition in vivo at 1 mg/kg [9]: 75% | inhibition in vivo at 1 mg/kg [10]: 86% | inhibition in vivo at 1 mg/kg [11]: 79% | inhibition in vivo at 1 mg/kg [12]: 91% | inhibition in vivo at 1 mg/kg [13]: 90% | IC50 [14]: 67 nM | Delta [15]: -0.5% [middle of 10 runs] | inhibition in vivo at 1 mg/kg [16]: 3% | inhibition in vivo at 1 mg/kg [17]: 2% | IC50 [18]: 32 nM | inhibition in vivo at 1 mg/kg [19]: 79% | inhibition in vivo at 1 mg/kg [20]: 78% | inhibition in vivo at 1 mg/kg [21]: 0% | IC50 [22]: 40 nM | inhibition in vivo at 1 mg/kg [23]: 96% | inhibition in vivo at 1 mg/kg [24]: 94% | IC50 [25]: 36 nM | Platelet count [26]: 322000 µL⁻¹ | inhibition in vivo at 1 mg/kg [27]: 31% | IC50 [28]: 40 nM | IC50 [1]: 32 nM | inhibition in vivo at 1 mg/kg [29]: 48% | inhibition in vivo at 1 mg/kg [30]: 93% | inhibition in vivo at 1 mg/kg [31]: 81% | IC50 [32]: 23 nM | inhibition in vivo at 1 mg/kg [33]: 72% | inhibition in vivo at 1 mg/kg [34]: 50% | inhibition in vivo at 1 mg/kg [35]: 63% | inhibition in vivo at 1 mg/kg [36]: 54%

O=C(O)CCNC(=O)CNC(=O)CCCC1CCNCC1
IC50 [1]: 8400 nM

O=C(O)CCNC(=O)CN1CCC[C@@H](CCC2CCNCC2)C1=O
IC50 [1]: 83 nM

CC(=O)N[C@H]1CSSC[C@@H](C(=O)O)NC(=O)[C@H](CC(=O)O)NC(=O)CNC(=O)[C@H](CCCN=C(N)N)NC1=O (Ac-CRGDC-OH; disulfide 1-5)
IC50 [1]: 680 nM

Reference: ChEMBL document CHEMBL1128523, “Non-peptide fibrinogen receptor antagonists. 7. Design and synthesis of a potent, orally active fibrinogen receptor antagonist” (J Med Chem, 1995)
